Most compounds without a hit are left out; they make up all but 2.5% or so of the library.
MBD2 inh = inhibitors of human MBD2 binding to methylated oligonucleotide | inhibition, % at 4.4 µM | Q9UBB5 | TR-FRET | actives 0.31% (n = 370,000); in the data active = inhibition above about 13%
Target sequence (Q9UBB5 whole entry, looked up): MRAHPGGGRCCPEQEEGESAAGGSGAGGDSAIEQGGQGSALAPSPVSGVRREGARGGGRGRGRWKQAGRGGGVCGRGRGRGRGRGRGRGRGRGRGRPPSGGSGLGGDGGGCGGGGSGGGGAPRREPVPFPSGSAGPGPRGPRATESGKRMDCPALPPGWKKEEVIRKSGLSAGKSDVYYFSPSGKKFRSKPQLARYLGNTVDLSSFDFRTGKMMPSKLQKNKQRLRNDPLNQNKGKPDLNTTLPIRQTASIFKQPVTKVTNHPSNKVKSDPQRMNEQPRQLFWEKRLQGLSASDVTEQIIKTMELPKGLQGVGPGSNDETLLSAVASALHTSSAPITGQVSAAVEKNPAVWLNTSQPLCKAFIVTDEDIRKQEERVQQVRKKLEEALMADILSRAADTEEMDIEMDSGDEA
HCV NS3 hel inh = inhibitors of Hepatitis C virus NS3 helicase. AID 1800. actives 0.56% (n = 290,000). NS3 helicase DNA unwinding, Cy5 molecular beacon fluorescence. inhibition, % at 10.9 µM;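 active = inhibition above the mean of all tested compounds plus 3 SD, set per campaign, cut at about 35% in these data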;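 note: 0% = DMSO wells and 100% = thioflavine S control wells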
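Assay system – hepatitis C virus NS3 helicase domain fragment enzyme · Buffer or medium – MOPS pH 6.5, MgCl2, DTT, Tween20, BSA · Reagent – Cy5/quencher beacon DNA duplex and ATP to start · Compound – single 10.9 µM dose · Timing – 1 h at 25 °C · Technique – Cy5 beacon fluorescence read at start and 1 h · Measure – % inhibition of unwinding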
UHRF1 binding = UHRF1 methyl-DNA binding inhibition; inhibition, % at 4.4 µM; UHRF1 binding to methylated oligo, TR-FRET; Q96T88; AID 687016; actives 0.75% (n = 370,000); in the data active = inhibition above about 21%;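 note: UHRF1 SRA domain binding a hemimethylated CpG hairpin DNA probe; 0% = median of test compound wells and 100% = reference inhibitor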
Pemphigus Ab inh = inhibitors of pemphigus antibody binding to human desmoglein-3; actives 0.48% (n = 310,000); DSG3-coupled beads, scFv-anti-DSG3-GFP binding, flow cytometry; active compounds read low; P32926; binding (percent of control), % at 10 µM;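 active = binding more than 3 SD below its plate's average and above zero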;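 note: hits lower antibody fragment binding to DSG3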
DNMT1 inh = DNMT1 (human) enzyme inhibition; P26358; DNMT1 molecular beacon, Hinp1I cleavage, fluorescence; inhibition (reported as % activation of signal), % at 10 µM; actives 0.83% (n = 360,000); AID 588458; in the data active = inhibition above about 50%
SUMO1-SIM PPI = modulators of human SUMO1-mediated protein-protein interactions; P63165; SUMO1 binding to a labelled peptide, TR-FRET, 1 h; inhibition, % at 20 µM; actives 0.33% (n = 360,000); in the data active = inhibition above about 37%
Target sequence (P63165 whole entry, looked up): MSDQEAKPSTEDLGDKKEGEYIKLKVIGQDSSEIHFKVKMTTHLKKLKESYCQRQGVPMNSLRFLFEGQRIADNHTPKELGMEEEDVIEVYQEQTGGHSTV
DNMT1 interf DR = shows spectral interference in the DNMT1 beacon assay; shares compounds with DNMT1 inh; 200 tested, under 10 active; molecular beacon fluorescence, spectral interference counter-screen; IC50, µM; AID 602382; call rule not given here
DNMT1 confirm = DNMT1 inhibition confirmation, single concentration. shares compounds with DNMT1 inh. DNMT1 molecular beacon HinP1I cleavage, fluorescence. inhibition, % at 10 µM. actives 8% (n = 2,300);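 active = average inhibition of at least 30% in the single-concentration confirmation test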
DNMT1 interf = beacon fluorescence artifact counter-screen; shares compounds with DNMT1 inh; activation (fluorescence interference), % at 10 µM; actives 1% (n = 2,300); DNMT1 molecular beacon spectral interference counterscreen, fluorescence 485/520;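 active = activation of at least 30% at 10 µM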;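 note: DNMT1 catalytic domain with a HinP1I cleavage step and a FAM/dabcyl DNA beacon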
Numbers without * were called inactive; nt = no result given.

SMILES	MBD2 inh	HCV NS3 hel inh	UHRF1 binding	Pemphigus Ab inh	DNMT1 inh	SUMO1-SIM PPI	DNMT1 confirm	DNMT1 interf	others
Cc1cc(NC(=O)CCC(=O)N(CC(=O)NC2CCCC2)c2ccc(C)c(F)c2)no1	5.8	12.7	-1.1	116.3	2.2	4.5	nt	nt
COc1cc2c(cc1NC(=O)CSc1cccc[n+]1[O-])oc1ccccc12	1.7	-1.1	-0.2	96.6	72.3*	0.1	1.9	-0.1
Cc1ccc(C)n1-c1nc(=S)[nH][nH]1	2.0	20.0	-6.8	97.6	46.0	16.6	nt	nt
COc1ccc(C(=O)NCc2ccccc2OC)cc1	-3.3	0.4	-1.3	128.7	1.3	3.1	nt	nt
CCC(Oc1ccccc1)C(=O)Nc1ccccc1C(=O)N1CCN(C)CC1 (stereo not drawn)	4.1	3.6	3.1	nt	-0.2	-0.7	nt	nt
CCOC(=O)c1csc(-c2ccc([N+](=O)[O-])cc2)n1	-1.1	7.1	-1.3	nt	1.6	-33.5	nt	nt
CNc1cccccc1=S	7.6	11.3	14.8	nt	84.5*	11.7	-0.5	4.5
Cc1cc(C(=O)Nc2ccc3c(c2)CCC3)ccc1[N+](=O)[O-]	1.7	nt	2.5	93.8	77.7*	-4.0	3.3	5.3
Cc1ccc(S(=O)(=O)N(C)C)cc1NC(=O)COC(=O)/C=C/c1ccc2ccccc2n1	-0.5	nt	-3.0	99.8	-4.1	-23.2	nt	nt
CSc1ncccc1C(=O)OCn1nnc2ccccc2c1=O	0.9	-9.4	1.4	111.3	-0.6	-0.1	nt	nt
O=C(O)/C(=C/c1ccco1)NC(=O)c1ccccc1	-2.9	21.1	7.4	99.3	66.8*	3.7	2.0	2.9
CC(NC(=O)CN(c1ccc(Cl)cc1)S(C)(=O)=O)c1ccccc1 (stereo not drawn)	-2.1	-2.5	0.3	110.8	57.5*	0.8	6.7	5.0
CC(C)Cc1nnc(NC(=O)Cc2cccs2)s1	1.1	31.4	-0.5	103.5	63.0*	0.8	19.9	-3.4
CC(C)Sc1nc2sc3c(c2c2nnc(SCC(=O)NCc4ccco4)n12)CCCC3	4.3	14.1	4.5	nt	65.4*	18.1	3.3	1.2
COc1ccc(-c2csc3nc(-c4ccc(C)cc4)oc(=O)c23)cc1OC	-5.5	-4.1	-0.7	115.9	85.2*	0.2	-0.2	-8.1
Cc1ccoc1C(=O)NCc1occc1C(=O)O	2.5	3.7	4.0	118.3	57.4*	9.0	-0.7	-0.5
CCOc1ccc(CCN2C(=O)C(=O)N([C@@H](CC(C)C)CN3CCC[C@H]3CN3C(=O)C(=O)NC[C@@H]3Cc3ccc(O)cc3)C[C@@H]2Cc2ccccc2)cc1	-8.0	nt	1.3	nt	nt	4.6	nt	nt
CCCc1ccc(Oc2cc(C)nc(N3CCOCC3)n2)cc1	-3.4	3.7	0.7	99.0	-1.5	-0.6	nt	nt
C/C(=N\Nc1nc(C)cc(C)n1)c1ccc(N2CCOCC2)cc1	0.1	2.0	-1.4	97.3	-1.9	-9.6	nt	nt
Cc1c(NS(=O)(=O)c2cccc(C(=O)NCc3ccco3)c2)c(=O)n(-c2ccccc2)n1C	0.6	nt	2.5	92.1	78.0*	0.1	2.1	2.7
Cc1ccc(S(=O)(=O)NCC(=O)OCC(=O)c2ccc(Br)s2)cc1	-2.8	1.3	0.0	103.9	-1.7	0.3	nt	nt
O=C(O)CCCNc1ccc(S(=O)(=O)Nc2ccccc2C(=O)O)cc1C(=O)O	4.1	7.1	-3.1	96.2	2.8	6.5	nt	nt
CC(C)C(CCN1C(=O)c2ccccc2C1=O)c1ccco1 (stereo not drawn)	0.7	6.2	-4.9	103.2	1.8	-5.7	nt	nt
Cc1ccnc(NC(=O)CCC(=O)N(CC(=O)NCc2ccc(F)cc2)c2ccc(F)cc2)c1	-2.3	-9.8	0.1	123.4	73.0*	-2.6	5.6	7.2
CSc1ccccc1NC(=O)c1cc(-c2cccnc2)nc2ccc(Br)cc12	-2.2	-6.1	-2.4	99.0	56.0*	10.0	0.0	-4.5
SMILES	MBD2 inh	HCV NS3 hel inh	UHRF1 binding	Pemphigus Ab inh	DNMT1 inh	SUMO1-SIM PPI	DNMT1 confirm	DNMT1 interf	others
Cc1ccc(C(=O)Cn2nnc(-c3ccccc3-n3cnnn3)n2)cc1	0.7	-4.7	5.8	98.7	-0.7	5.6	nt	nt
COc1ccc(C(=O)Nc2ccccc2C(=O)Nc2cccc(C)n2)cc1	1.8	3.6	-1.5	107.0	83.3*	1.0	14.6	4.5
COc1ccc(CCNC(=O)c2ccc(OCc3c(C)noc3C)cc2)cc1OC	4.7	nt	1.0	107.2	54.2*	-6.0	9.7	8.5
O=C(NCCO)c1cc2c([nH]c3ccccc32)c(-c2ccccc2)n1	-0.1	0.4	2.1	102.2	6.6	0.7	nt	nt
O=C1c2ccccc2S(=O)(=O)c2cc(N3CCN(C(=O)c4ccccc4)CC3)ccc21	0.5	nt	2.2	nt	nt	nt	nt	nt
O=S(=O)(Nc1nc2ccccc2nc1NCC1CCCO1)c1ccccc1 (stereo not drawn)	-2.6	4.7	-1.3	91.9	1.4	-28.8	nt	nt
COc1ccc2[nH]c(C)c(CCN3C(=O)C4C5C=CC(C5)C4C3=O)c2c1 (stereo not drawn)	0.4	5.6	-1.1	103.3	82.2*	-0.4	0.2	1.4
CC(C)c1nc(SCC(=O)Nc2c[nH]c(=O)[nH]c2=O)c2cnn(-c3ccccc3)c2n1	1.0	1.8	0.3	79.5	52.6*	7.0	2.0	-1.2
O=[N+]([O-])c1cccc(/C=C/c2ccncc2)c1	0.5	-8.3	-9.5	100.0	0.7	-36.2	nt	nt
COc1ccc(S(=O)(=O)N2CCOCC2)cc1NS(=O)(=O)/C=C/c1ccccc1	0.5	5.8	-0.1	100.4	-2.5	3.0	nt	nt
COc1ccc(/C=C2/SC(=O)N(CCC(=O)Nc3ccccc3)C2=O)cc1OC	0.5	-5.7	1.1	91.8	62.1*	-4.7	1.7	3.4
COc1ccc(-c2ccc3sc4ccccc4c(=O)c3c2)cn1	1.5	nt	0.8	92.9	55.8*	18.7	0.2	-5.2
CC(C)(C)Cc1nnc(NC(=O)Cc2cccs2)s1	-3.0	14.5	3.4	98.7	55.9*	3.0	8.5	1.5
Cc1cc(O)c2c(c1)C(=O)c1cccc(O)c1C2=O	1.3	9.1	1.7	nt	nt	nt	nt	nt
Cc1cc(=O)oc2cc(NC(=O)COc3ccccc3[N+](=O)[O-])ccc12	2.2	nt	-0.7	nt	71.9*	31.2	3.9	-2.5
Cc1cc(C)cc(N(CC(=O)NC2CC3CCC2C3)S(C)(=O)=O)c1 (stereo not drawn)	-5.5	-1.9	1.1	98.2	-0.1	-3.5	nt	nt

Compound activity (PubChem)
